Assay results from ChEMBL document CHEMBL1795210, “Synthesis and screening of (E)-1-(β-D-galactopyranosyl)-4-(aryl)but-3-ene-2-one against Mycobacterium tuberculosis” (2011).
Converted amounts (≈) assume the structure as drawn.

Each molecule was assayed on Mycobacterium tuberculosis (assay: Antimicrobial activity against Mycobacterium tuberculosis H37Rv after 28 days by agar dilution method). Conditions: 672 h.
Format: functional
In short: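 Agar dilution on Middlebrook 7H11 with OADC supplement. Compound serially diluted into the agar, […]. H37Rv inoculum from fresh 7H11 slants, set to 1 mg/mL wet weight in 0.05% Tween 80 saline, diluted 10^2 to about 10^7 cfu/mL; 5 µL spotted per tube. Incubated at 37 C, read at 28 days. MIC = lowest concentration giving complete growth inhibition.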

**Q.** For `O=C(/C=C/c1ccc(CO)o1)C[C@@H]1O[C@H](CO)[C@H](O)[C@H](O)[C@H]1O`, which MIC is on record?
**A.** Its MIC is 1.56 µg/mL (≈ 4.75 µM).

**Q.** For `COc1ccc(-c2ccc(/C=C/C(=O)C[C@@H]3O[C@H](CO)[C@H](O)[C@H](O)[C@H]3O)o2)cc1Cl`, which MIC is on record?
**A.** Its MIC is 3.13 µg/mL (≈ 7.13 µM).

**Q.** `O=C(/C=C/c1ccc(-c2ccc(Cl)cc2[N+](=O)[O-])o1)C[C@@H]1O[C@H](CO)[C@H](O)[C@H](O)[C@H]1O` was tested. Which MIC did it give?
**A.** The MIC was > 12.5 µg/mL.

**Q.** With `O=C(/C=C/c1ccc(-c2ccccc2[N+](=O)[O-])o1)C[C@@H]1O[C@H](CO)[C@H](O)[C@H](O)[C@H]1O` as the molecule, how does the MIC read?
**A.** The MIC was > 12.5 µg/mL.

**Q.** Which MIC does the source give for `O=C(/C=C/c1ccc2c(c1)OCO2)C[C@@H]1O[C@H](CO)[C@H](O)[C@H](O)[C@H]1O` here?
**A.** The MIC was 1.56 µg/mL (≈ 4.43 µM).

**Q.** With `COc1c(O)cc(/C=C/C(=O)C[C@@H]2O[C@H](CO)[C@H](O)[C@H](O)[C@H]2O)cc1[N+](=O)[O-]` as the molecule, how does the MIC read?
**A.** Its MIC is 1.56 µg/mL (≈ 3.91 µM).

**Q.** `COc1cc(/C=C/C(=O)C[C@@H]2O[C@H](CO)[C@H](O)[C@H](O)[C@H]2O)cc(OC)c1OC` was tested. Which MIC did it give?
**A.** The MIC was 6.25 µg/mL (≈ 15.7 µM).

**Q.** `COc1cc(OC)c(/C=C/C(=O)C[C@@H]2O[C@H](CO)[C@H](O)[C@H](O)[C@H]2O)c(OC)c1` was tested. Which MIC did it give?
**A.** The MIC was 6.25 µg/mL (≈ 15.7 µM).

**Q.** How did the MIC turn out when `COc1ccc(/C=C/C(=O)C[C@@H]2O[C@H](CO)[C@H](O)[C@H](O)[C@H]2O)cc1Br` was run?
**A.** The MIC was > 12.5 µg/mL.

**Q.** With `O=C(/C=C/c1ccc(C(=O)O)cc1)C[C@@H]1O[C@H](CO)[C@H](O)[C@H](O)[C@H]1O` as the molecule, how does the MIC read?
**A.** Its MIC is 1.56 µg/mL (≈ 4.43 µM).

**Q.** Which MIC does the source give for `CN(C)c1ccc(/C=C/C(=O)C[C@@H]2O[C@H](CO)[C@H](O)[C@H](O)[C@H]2O)cc1` here?
**A.** Its MIC is 1.56 µg/mL (≈ 4.44 µM).

**Q.** For `O=C(/C=C/c1ccc(N(CCO)CCO)cc1)C[C@@H]1O[C@H](CO)[C@H](O)[C@H](O)[C@H]1O`, which MIC is on record?
**A.** Its MIC is 6.25 µg/mL (≈ 15.2 µM).

**Q.** Which MIC does the source give for `O=C(/C=C/c1ccc2ccccc2n1)C[C@@H]1O[C@H](CO)[C@H](O)[C@H](O)[C@H]1O` here?
**A.** The MIC was 3.13 µg/mL (≈ 8.71 µM).

**Q.** For `O=C(/C=C/c1cnc2ccccc2c1)C[C@@H]1O[C@H](CO)[C@H](O)[C@H](O)[C@H]1O`, which MIC is on record?
**A.** The MIC was 6.25 µg/mL (≈ 17.4 µM).

**Q.** Which MIC does the source give for `O=C(/C=C/c1ccc2cccc(O)c2n1)C[C@@H]1O[C@H](CO)[C@H](O)[C@H](O)[C@H]1O` here?
**A.** Its MIC is 3.13 µg/mL (≈ 8.34 µM).

**Q.** `C=Cc1cccc(/C=C/C(=O)C[C@@H]2O[C@H](CO)[C@H](O)[C@H](O)[C@H]2O)c1` was tested. Which MIC did it give?
**A.** Its MIC is 3.13 µg/mL (≈ 9.36 µM).

**Q.** How did the MIC turn out when `C#Cc1ccccc1/C=C/C(=O)C[C@@H]1O[C@H](CO)[C@H](O)[C@H](O)[C@H]1O` was run?
**A.** Its MIC is > 12.5 µg/mL.

**Q.** How did the MIC turn out when `O=C(/C=C/c1ccc(-c2ccccc2)cc1)C[C@@H]1O[C@H](CO)[C@H](O)[C@H](O)[C@H]1O` was run?
**A.** Its MIC is 6.25 µg/mL (≈ 16.3 µM).

**Q.** With `O=C(/C=C/c1cc(C(F)(F)F)ccc1C(F)(F)F)C[C@@H]1O[C@H](CO)[C@H](O)[C@H](O)[C@H]1O` as the molecule, how does the MIC read?
**A.** The MIC was 12.5 µg/mL (≈ 28.1 µM).

**Q.** How did the MIC turn out when `CC[C@@H](CO)NCCN[C@@H](CC)CO` [ETHAMBUTOL] was run?
**A.** The MIC was 1.56 µg/mL (≈ 7.64 µM).

**Q.** For `NNC(=O)c1ccncc1` [ISONIAZID], which MIC is on record?
**A.** Its MIC is 0.05 µg/mL (≈ 0.365 µM).

**Q.** With `CO[C@H]1/C=C/O[C@@]2(C)Oc3c(C)c(O)c4c(O)c(c(/C=N/N5CCN(C)CC5)c(O)c4c3C2=O)NC(=O)/C(C)=C\C=C\[C@H](C)[C@H](O)[C@@H](C)[C@@H](O)[C@@H](C)[C@H](OC(C)=O)[C@@H]1C` [RIFAMPIN] as the molecule, how does the MIC read?
**A.** The MIC was 0.1 µg/mL (≈ 0.122 µM).
